Usually inhibition stands for the percentage by which the read-out fell short of the control.

Several values for one entry are separate records, joined by “and”; a condition that tells them apart may be missing. Equal values may be shown once.

For the first test, the species on record is Mus musculus. Briefly: Antitumor activity in CD-1 female mouse skin Papilloma assay.
Settings: not given
It counts as functional. A digest of the protocol: (§1)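 CD-1 female mice. Initiation with DMBA (0.2 μmol in 0.2 mL acetone) on shaved dorsal skin. Promotion began 14 days later with TPA (10 nmol in acetone) twice weekly. Retinoid applied topically in 0.2 mL acetone to the same area. Dose-response used 137.7/135.7, 45.9, 15.3 or 5.1 nmol. Papillomas counted per mouse at day 83–89 after promotion start. Tumor-free mice also recorded. ED50 derived from the dose-response.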
With `CC(/C=C/C=C(\C)COc1ccc(C(C)(C)C)cc1C(C)(C)C)=C\C(=O)O`, the ED50 is greater than 45.9 nmol.
The same measure, in the same setting: to `CC(/C=C/C=C(\C)C(=O)Nc1ccc(C(C)(C)C)cc1C(C)(C)C)=C\C(=O)O` belongs greater than 100 nmol.
Still for that read-out and setting: to `COC(=O)/C=C(C)/C=C/C=C(\C)C(=O)Nc1ccc(C(C)(C)C)cc1C(C)(C)C` belongs greater than 100 nmol; to `CC(/C=C/C=C(\C)COc1cc(C)cc(C)c1C)=C\C(=O)O`, 27 nmol; to `CC1=C(/C=C/C(C)=C/C=C/C(C)=C/C(=O)O)C(C)(C)CCC1` [TRETINOIN], 5.2 nmol.
The same measure, in the same setting: to `CC(/C=C/C=C(\C)COc1c(C)cc(C)cc1C)=C\C(=O)O` belongs 60 nmol; to `CC(/C=C/C=C(\C)COc1c(Cl)cc(F)cc1Cl)=C\C(=O)O`, greater than 100 nmol; to `COc1ccc(OC/C(C)=C/C=C/C(C)=C/C(=O)O)c(C(C)(C)C)c1`, greater than 100 nmol.
In the case of `CC(/C=C/C=C(\C)COc1ccc(F)cc1C)=C\C(=O)O`, the ED50 came to 45.9 nmol.
The molecule `COc1cc(NC(=O)/C(C)=C/C=C/C(C)=C/C(=O)O)cc(OC)c1` registered an ED50 greater than 45.9 nmol.
Molecule `CCOC(=O)/C=C(C)/C=C/C=C(C)/C=C/c1c(C)cc(OC)c(C)c1C` [ETRETINATE] registered an ED50 of 7.2 nmol.
Same read-out and setting: then `CC(/C=C/C=C(\C)C(=O)Nc1c(C)cc(C)cc1C)=C\C(=O)O`, with greater than 100 nmol.

For another test, the species on record is Mus musculus. Briefly: Antitumor activity in CD-1 female mouse skin Papilloma assay at 45.9 nmol dose. It is filed as functional.
Settings: not given
A digest of the protocol:
as §1
`CC(/C=C/C=C(\C)COc1cc(C)cc(C)c1C)=C\C(=O)O`: the Control stood at 36%; the No. of tumors/mouse is 15 and 5.

The next test is filed under the species Mus musculus. Briefly: Antitumor activity in CD-1 female mouse skin Papilloma assay at 5.1 nmol dose. It is filed as functional.
Settings: not given
A digest of the protocol:
as §1
Turning to `CC(/C=C/C=C(\C)COc1cc(C)cc(C)c1C)=C\C(=O)O`, the Control is listed as 89%; the No. of tumors/mouse is 29 and 12.4.

The species entered for the next test is Mus musculus. Briefly: Antitumor activity in CD-1 female mouse skin Papilloma assay at 135.7 nmol dose. It is filed as functional.
Settings: not given
A digest of the protocol:
as §1
As for `CC(/C=C/C=C(\C)COc1cc(C)cc(C)c1C)=C\C(=O)O`, the Control worked out at 10%.

The species entered for a further test is Mus musculus. Briefly: Antitumor activity in CD-1 female mouse skin Papilloma assay at 15.3 nmol dose. It counts as functional.
Settings: not given
A digest of the protocol:
as §1
In the case of `CC(/C=C/C=C(\C)COc1cc(C)cc(C)c1C)=C\C(=O)O`, the Control worked out at 66%; the No. of tumors/mouse was 22 and 9.2.
The molecule `CC1=C(/C=C/C(C)=C/C=C/C(C)=C/C(=O)O)C(C)(C)CCC1` [TRETINOIN] registered a Control of 8%.

In a further test the target is T1, Retinoic acid receptor alpha (Mus musculus) (UniProt P11416).
T1 sequence (whole entry): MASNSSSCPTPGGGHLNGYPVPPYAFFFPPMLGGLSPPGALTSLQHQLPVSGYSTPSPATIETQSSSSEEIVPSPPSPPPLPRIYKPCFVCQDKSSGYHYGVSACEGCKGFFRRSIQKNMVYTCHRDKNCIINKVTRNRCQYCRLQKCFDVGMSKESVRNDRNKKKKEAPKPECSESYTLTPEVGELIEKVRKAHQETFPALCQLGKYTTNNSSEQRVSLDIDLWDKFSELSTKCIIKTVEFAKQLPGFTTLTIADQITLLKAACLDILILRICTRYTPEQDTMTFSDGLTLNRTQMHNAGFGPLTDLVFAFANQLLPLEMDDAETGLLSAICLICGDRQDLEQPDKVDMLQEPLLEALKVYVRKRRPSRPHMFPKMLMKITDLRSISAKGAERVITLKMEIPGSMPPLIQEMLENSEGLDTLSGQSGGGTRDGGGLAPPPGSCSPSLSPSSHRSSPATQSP
Briefly: Inhibition of [3H]-retinoic acid binding to murine retinoic acid receptor RAR alpha. Also noted: concentration or dose not given beside the values. The following applies: concentration not given here. A digest of the protocol:
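RARα binding: inhibition of tritiated retinoic acid binding by a 200-fold molar excess of unlabeled retinoid, expressed as percent inhibition.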
On to `CC(/C=C/C=C(\C)COc1ccc(C(C)(C)C)cc1C(C)(C)C)=C\C(=O)O`, for which the inhibition turned out to be 5%.
`CC(/C=C/C=C(\C)C(=O)Nc1ccc(C(C)(C)C)cc1C(C)(C)C)=C\C(=O)O` had an inhibition of 0%.
On the same count and under the same terms, then `CC(/C=C/C=C(\C)COc1cc(C)cc(C)c1C)=C\C(=O)O`, with 30%; and `CC(/C=C/C=C(\C)COc1c(C)cc(C)cc1C)=C\C(=O)O`, with 30%; and `CC(/C=C/C=C(\C)C(=O)Nc1c(C)cc(C(C)(C)C)cc1C(C)(C)C)=C\C(=O)O`, with 15%.
The same measure, in the same setting: then `COc1ccc(OC/C(C)=C/C=C/C(C)=C/C(=O)O)c(C(C)(C)C)c1`, with 25%; and `CC(/C=C/C=C(\C)COc1ccc(F)cc1C)=C\C(=O)O`, with 0%.

The record behind these values is ChEMBL document CHEMBL1145036, “Inhibition of papilloma formation by analogues of 7,8-dihydroretinoic acid” (2003).
